The full list was thinned out, with hits kept by preference.
HCT116 PTEN-null: growth suppression of PTEN-null HCT116, primary screen, cell-based, CellTiter-Glo | viability, % at 10 µM | HCT116 PTEN-null viability, 60 h; stronger effect = lower value | 140,000 compounds, 1.2% hits;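 active = viability at or below a set limit, 4 SD under the median of all tested compounds, cut at about 3.7% in these data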;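 also: PTEN knockout HCT116 line with beta catenin targeted HCT116 as companion control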
HUVEC inhibit: inhibitors of HUVEC proliferation, primary screen, cell-based, 384-well; CellTiter-Glo luminescence, 72 h; stronger effect = lower value; viability, % at 10 µM (by protocol); 86,000 compounds, 1.1% hits;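 active = viability at or below 30%; inactive = viability above 30%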;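 also: 100% = median luminescence of DMSO-only cell control wells on each plate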
H69AR growth 86K: proliferation blockers of H69AR lung cancer cells, primary screen, cell-based, human, 86K library; 85,000 compounds, 6% hits; viability, % at 10 µM; H69AR lung tumor viability, ATP luminescence, 72 h; stronger effect = lower value;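 active = viability at or below 40%; inactive = viability above 40%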;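 also: multidrug resistant small cell line overexpressing MRP-1 efflux transporter; 100% = mean luminescence of untreated control wells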
Lung fibro prol: antiproliferative effect on LL 47 fibroblasts – human, LL 47 cells, CellTiter-Glo luminescence, primary screen; viability, % at 10 µM; 85,000 compounds, 1.1% hits; LL 47 human lung fibroblast viability, ATP luminescence; stronger effect = lower value;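 active = viability at or below 50% in the single dose screen; inactive = viability above 50%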;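 also: compound exposure lasted 72 h before the ATP readout; 100% = median luminescence of untreated cell-only wells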
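Times – overnight cell rest, 72 h compound treatment at 37 °C · Test system – human lung fibroblast line LL 47, low passage · Amount – 1,150 cells in each well · Controls – cell-only wells, no compound · Doses – 0.1% DMSO in all compound wells · Measured by – CellTiter-Glo luminescence · Buffer or medium – IMEM plus 15% FBS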
bCat KO growth: primary screen for growth suppressors in beta-catenin knockout HCT116 cells (colon tumor, human); HCT116 beta-catenin knockout viability, CellTiter-Glo, 60 h; stronger effect = lower value; viability, % at 10 µM; 140,000 compounds, 1.5% hits; AID 818, 2007;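 active = viability at or under a set limit, the compound median less 4 SD, cut at about 6% in these data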;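 also: 0% = Hyamine 1622 control at 20 µM and 100% = untreated cell control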
The depositor's hits bear a star.

What do the screens show for `COc1ccc(CS(=O)(=O)/C(Cl)=C(/Cl)C(=O)Nc2ccc(OC)nc2)cc1`?
HCT116 PTEN-null: 4.1; HUVEC inhibit: 2.6*; H69AR growth 86K: 0.0*; Lung fibro prol: 4.8*; bCat KO growth: 6.5

What do the screens show for `COc1ccc(-c2c/c(=N\c3nc(-c4ccccc4)c(C)s3)c3ccccc3o2)cc1O`?
HCT116 PTEN-null: 16.0; HUVEC inhibit: 34.1; H69AR growth 86K: 30.6*; Lung fibro prol: 39.8*; bCat KO growth: 17.5

Results for COc1ccccc1-c1nnc(NC(=O)c2ccc(S(=O)(=O)N(C)Cc3ccccc3)cc2)o1 ?
HCT116 PTEN-null: 17.8; HUVEC inhibit: 17.2*; H69AR growth 86K: 22.0*; Lung fibro prol: 67.4; bCat KO growth: 22.3

What do the screens show for `CCCc1nc2oc3c(N4CCNCC4)ncnc3c2c2c1CCCC2`?
HUVEC inhibit: 66.9; H69AR growth 86K: 7.0*; Lung fibro prol: 84.0

What do the screens show for `O=C(Nc1nc(-c2ccccn2)cs1)C1CC(=O)N(c2ccc3c(c2)OCCO3)C1` (stereo not drawn)?
HCT116 PTEN-null: 19.9; bCat KO growth: 25.4

What do the screens show for `CCOC(=O)c1ccc(N/C=C\C(=O)c2cccc(OC)c2)cc1`?
HCT116 PTEN-null: 82.7; bCat KO growth: 75.8

How did c1ccc2[nH]c(CN3CCN(c4ncnc5c4oc4ccccc45)CC3)nc2c1 do in these assays?
HCT116 PTEN-null: 76.4; HUVEC inhibit: 86.9; H69AR growth 86K: 7.1*; Lung fibro prol: 96.5; bCat KO growth: 77.3

Results for CCOC(=O)c1cnc(-n2nc(C)cc2C)nc1NCCc1ccccc1 ?
HCT116 PTEN-null: 2.9*; HUVEC inhibit: 59.6; H69AR growth 86K: 1.9*; Lung fibro prol: 45.4*; bCat KO growth: 2.2*

What do the screens show for `COc1cccc(/C=C/C(=O)c2ccc(C)c([N+](=O)[O-])c2)c1`?
HCT116 PTEN-null: 2.4*; bCat KO growth: 2.7*

How did Cc1ccc(-n2c(-c3ccc(Br)cc3)c[n+]3c2CCc2ccc4cccnc4c2-3)cc1 do in these assays?
HCT116 PTEN-null: 0.8*; HUVEC inhibit: 13.9*; H69AR growth 86K: 2.8*; Lung fibro prol: 21.1*; bCat KO growth: 1.5*

How did COc1ccc(/C=C\C(=O)CC(O)(c2ccccc2)C(F)(F)F)cc1 (stereo not drawn) do in these assays?
HCT116 PTEN-null: 11.0; HUVEC inhibit: 87.2; H69AR growth 86K: 1.2*; Lung fibro prol: 87.9; bCat KO growth: 9.7

How did N#CCCn1cc(/C=N/NC(=O)c2ccncc2)c(-c2ccc(F)cc2)n1 do in these assays?
HCT116 PTEN-null: 105.1; bCat KO growth: 102.1

Results for Cc1cc(C)n(-c2nc3ccccc3c(=O)n2OCC(=O)N(C)C)n1 ?
HCT116 PTEN-null: 86.6; HUVEC inhibit: 92.0; H69AR growth 86K: 95.4; Lung fibro prol: 96.6; bCat KO growth: 100.4

Results for C[C@]12CC[C@@H]3c4ccc(O)cc4CC[C@H]3[C@@H]1CC[C@@H]2O ?
HCT116 PTEN-null: 70.0; HUVEC inhibit: 34.8; H69AR growth 86K: 27.2*; Lung fibro prol: 88.3; bCat KO growth: 68.5

What do the screens show for `CC(NC(=O)CN1C(=O)NC(Cc2ccccc2)(Cc2ccccc2)C1=O)C12CC3CC(CC(C3)C1)C2` (stereo not drawn)?
HCT116 PTEN-null: 62.3; HUVEC inhibit: 74.2; H69AR growth 86K: 6.3*; Lung fibro prol: 88.8; bCat KO growth: 74.4

How did O=C(Nc1ccc(F)cc1)c1nc[nH]c1C(=O)Nc1ccccc1[N+](=O)[O-] do in these assays?
HCT116 PTEN-null: 1.6*; bCat KO growth: 2.8*

How did COc1ccc(-c2cc(C(=O)N3CCN(c4ncccn4)CC3)c3ccccc3n2)c(OC)c1 do in these assays?
HCT116 PTEN-null: 59.4; bCat KO growth: 71.0

Results for O=C(Nc1ccc(Cl)cc1)c1cccs1 ?
HCT116 PTEN-null: 88.4; HUVEC inhibit: 89.1; H69AR growth 86K: 94.8; Lung fibro prol: 100.5; bCat KO growth: 81.7

Results for CC(NC(=O)/C(C#N)=C1\N=C(NC(=O)c2cccs2)c2ccccc21)c1ccccc1 (stereo not drawn) ?
HCT116 PTEN-null: 91.9; bCat KO growth: 92.7

How did CN1C(=O)C(O)(CC(=O)c2ccccc2O)c2cc(Br)ccc21 (stereo not drawn) do in these assays?
HCT116 PTEN-null: 22.1; HUVEC inhibit: 55.0; H69AR growth 86K: 20.3*; Lung fibro prol: 77.4; bCat KO growth: 30.3
